One series deals with RAW264.7. Kind of series: Cytotoxicity against mouse RAW264.7 cells assessed as cell viability up to 100 uM after 24 hrs by MTT assay. In kind it is cell-based. The settings on record: raw264.7, 24 h. Put shortly: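 RAW264.7 macrophages seeded at 1 × 10^4 cells/well, settled 18 h at 37 °C, then exposed to inhibitors up to 100 µM for 24 h. Compounds were predissolved in DMSO and diluted in medium, final DMSO 0.05% (v/v). MTT (4 mg/ml) was added for 4 h at 37 °C, formazan solubilized in DMSO, and absorbance read at 570/630 nm.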
In general terms: Formazan colour is commonly taken as a measure of viable cells.

Series [1] addresses T1, Bromodomain-containing protein 3 (Homo sapiens, UniProt Q15059). Kind of series: Displacement of fluorescein-labeled MS574 from recombinant human BRD3 BrD1 after 1 hr by fluorescence anisotropy assay. The method, boiled down:
(§1)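 Competition fluorescence anisotropy with His-tag-removed recombinant bromodomain (Ni-IDA purified, thrombin cleaved) at 0.25–1 µM, chosen so that 50–80% of probe is bound. FITC-labeled probe at 80 nM (≤2Kd), unlabeled ligand titrated, in PBS pH 7.4, read after 1 h at 25 °C. IC50 from curve fit, converted to Ki with the Nikolovska-Coleska correction to Cheng-Prusoff (one-site competitive). The resolvable Ki is limited by the probe Kd.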
(Polarisation of emitted light reports the rotation of a fluorescent probe.)

The target of series [2] is T2, Bromodomain-containing protein 7 (Homo sapiens, UniProt Q9NPI1).
T2 sequence (Q9NPI1 whole entry): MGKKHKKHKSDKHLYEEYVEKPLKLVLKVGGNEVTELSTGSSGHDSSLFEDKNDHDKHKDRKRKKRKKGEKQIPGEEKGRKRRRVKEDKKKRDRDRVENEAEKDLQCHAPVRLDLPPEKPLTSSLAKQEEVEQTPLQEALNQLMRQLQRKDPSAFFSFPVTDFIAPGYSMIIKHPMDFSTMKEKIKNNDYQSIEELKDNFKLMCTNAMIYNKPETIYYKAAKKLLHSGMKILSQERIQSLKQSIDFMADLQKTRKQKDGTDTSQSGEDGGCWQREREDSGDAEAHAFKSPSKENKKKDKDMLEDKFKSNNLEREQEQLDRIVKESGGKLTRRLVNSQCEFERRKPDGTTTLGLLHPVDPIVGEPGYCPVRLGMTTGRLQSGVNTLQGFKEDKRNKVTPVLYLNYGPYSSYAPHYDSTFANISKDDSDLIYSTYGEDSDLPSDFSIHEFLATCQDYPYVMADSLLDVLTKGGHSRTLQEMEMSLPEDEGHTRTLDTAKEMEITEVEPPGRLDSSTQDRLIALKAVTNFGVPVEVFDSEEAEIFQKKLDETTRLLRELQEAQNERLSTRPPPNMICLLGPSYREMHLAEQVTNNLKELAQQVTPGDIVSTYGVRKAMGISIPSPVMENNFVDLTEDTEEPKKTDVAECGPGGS
The series can be described thus: Displacement of fluorescein-labeled MS226 from recombinant human BRD7 after 1 hr by fluorescence anisotropy assay. Put shortly:
as §1

The target in series [3] is T1, Bromodomain-containing protein 3. The series can be described thus: Displacement of fluorescein-labeled MS574 from recombinant human BRD3 BrD2 after 1 hr by fluorescence anisotropy assay. The method, boiled down: as §1
For series [4], the target named is SWI/SNF-related matrix-associated actin-dependent regulator of chromatin subfamily A member 4 (Homo sapiens, UniProt P51532). Kind of series: Displacement of fluorescein-labeled MS239 from recombinant human SMARCA4 bromodomain after 1 hr by fluorescence anisotropy assay. The method, boiled down:
as §1

For a further series, the target named is CREB-binding protein (Homo sapiens, UniProt Q92793). The series can be described thus: Displacement of fluorescein-labeled MS226 from recombinant human CBP bromodomain after 1 hr by fluorescence anisotropy assay. Put shortly: as §1
Sequence of CREB-binding protein (Q92793 whole entry): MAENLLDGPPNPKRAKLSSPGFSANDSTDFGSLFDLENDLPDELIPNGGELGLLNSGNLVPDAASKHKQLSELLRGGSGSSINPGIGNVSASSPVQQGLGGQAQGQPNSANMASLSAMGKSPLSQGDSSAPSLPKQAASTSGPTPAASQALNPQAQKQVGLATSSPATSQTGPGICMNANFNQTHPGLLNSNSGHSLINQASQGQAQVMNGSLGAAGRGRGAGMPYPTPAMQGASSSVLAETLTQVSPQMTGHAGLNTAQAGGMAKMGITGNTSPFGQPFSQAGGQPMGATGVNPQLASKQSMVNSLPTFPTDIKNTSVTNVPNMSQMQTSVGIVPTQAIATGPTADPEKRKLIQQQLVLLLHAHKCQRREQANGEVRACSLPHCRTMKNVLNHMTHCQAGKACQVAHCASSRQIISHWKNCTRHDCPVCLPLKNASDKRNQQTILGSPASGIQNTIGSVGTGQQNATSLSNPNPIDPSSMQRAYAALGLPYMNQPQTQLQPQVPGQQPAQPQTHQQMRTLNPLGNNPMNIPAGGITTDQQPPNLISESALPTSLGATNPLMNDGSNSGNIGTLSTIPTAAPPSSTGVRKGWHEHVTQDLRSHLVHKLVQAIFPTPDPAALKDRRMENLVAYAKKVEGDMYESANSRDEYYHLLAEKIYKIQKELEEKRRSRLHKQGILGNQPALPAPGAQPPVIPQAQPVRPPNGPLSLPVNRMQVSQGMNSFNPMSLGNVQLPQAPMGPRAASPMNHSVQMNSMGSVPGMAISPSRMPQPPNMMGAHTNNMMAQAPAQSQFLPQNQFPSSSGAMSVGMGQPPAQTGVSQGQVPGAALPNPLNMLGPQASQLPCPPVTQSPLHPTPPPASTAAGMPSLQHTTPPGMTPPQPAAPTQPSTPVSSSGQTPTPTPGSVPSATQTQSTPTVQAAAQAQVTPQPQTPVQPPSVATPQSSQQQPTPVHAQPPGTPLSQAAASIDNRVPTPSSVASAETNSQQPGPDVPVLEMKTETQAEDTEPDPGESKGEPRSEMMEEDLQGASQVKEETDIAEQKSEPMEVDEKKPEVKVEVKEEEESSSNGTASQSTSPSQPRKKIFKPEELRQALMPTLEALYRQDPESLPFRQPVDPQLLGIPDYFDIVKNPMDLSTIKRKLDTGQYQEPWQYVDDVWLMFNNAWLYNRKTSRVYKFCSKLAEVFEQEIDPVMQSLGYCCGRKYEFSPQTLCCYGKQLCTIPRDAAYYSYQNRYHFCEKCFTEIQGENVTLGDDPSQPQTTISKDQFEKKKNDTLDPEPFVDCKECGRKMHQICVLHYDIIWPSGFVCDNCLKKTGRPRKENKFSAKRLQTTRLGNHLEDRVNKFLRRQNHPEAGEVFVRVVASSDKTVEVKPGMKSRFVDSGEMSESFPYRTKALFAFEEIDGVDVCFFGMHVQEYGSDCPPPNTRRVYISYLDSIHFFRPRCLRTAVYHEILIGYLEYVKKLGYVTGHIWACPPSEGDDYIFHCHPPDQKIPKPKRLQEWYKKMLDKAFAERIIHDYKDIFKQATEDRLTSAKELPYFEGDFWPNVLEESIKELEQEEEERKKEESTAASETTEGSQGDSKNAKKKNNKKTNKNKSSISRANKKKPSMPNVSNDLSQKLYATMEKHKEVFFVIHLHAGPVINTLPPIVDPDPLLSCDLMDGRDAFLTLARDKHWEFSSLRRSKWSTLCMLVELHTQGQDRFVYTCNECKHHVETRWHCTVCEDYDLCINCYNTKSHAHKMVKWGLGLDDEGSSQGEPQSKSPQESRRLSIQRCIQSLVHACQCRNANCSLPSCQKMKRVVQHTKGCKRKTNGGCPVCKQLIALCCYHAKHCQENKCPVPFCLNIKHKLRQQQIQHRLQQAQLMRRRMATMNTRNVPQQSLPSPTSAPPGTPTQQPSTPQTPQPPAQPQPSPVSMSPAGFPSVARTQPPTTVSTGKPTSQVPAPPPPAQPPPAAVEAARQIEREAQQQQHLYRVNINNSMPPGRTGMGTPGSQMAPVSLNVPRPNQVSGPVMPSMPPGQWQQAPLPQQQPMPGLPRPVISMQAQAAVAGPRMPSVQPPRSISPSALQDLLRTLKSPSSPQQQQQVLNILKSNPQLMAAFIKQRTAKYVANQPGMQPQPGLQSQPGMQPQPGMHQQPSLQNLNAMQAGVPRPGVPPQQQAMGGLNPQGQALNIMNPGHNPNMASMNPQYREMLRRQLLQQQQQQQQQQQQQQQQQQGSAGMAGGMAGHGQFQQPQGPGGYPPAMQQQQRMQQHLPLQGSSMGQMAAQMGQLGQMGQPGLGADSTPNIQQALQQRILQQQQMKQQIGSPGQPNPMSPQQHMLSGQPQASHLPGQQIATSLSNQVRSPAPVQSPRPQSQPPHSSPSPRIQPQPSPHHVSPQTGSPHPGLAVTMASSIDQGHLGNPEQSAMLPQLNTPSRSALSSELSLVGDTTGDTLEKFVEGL
Series [5] addresses Nucleosome-remodeling factor subunit BPTF (Homo sapiens, UniProt Q12830). The series can be described thus: Displacement of fluorescein-labeled MS239 from recombinant human BPTF after 1 hr by fluorescence anisotropy assay. Put shortly:
as §1

Series [6] addresses Histone acetyltransferase KAT2B (Homo sapiens, UniProt Q92831). Kind of series: Displacement of fluorescein-labeled MS239 from recombinant human PCAF after 1 hr by fluorescence anisotropy assay. The method, boiled down:
as §1

The target of series [7] is Bromodomain-containing protein 4 (Mus musculus) (UniProt Q9ESU6). Kind of series: (§2) Inhibition of BRD4 in LPS-stimulated mouse RAW264.7 cells assessed as inhibition of NF-kappaB-mediated IL-6 expression preincubated for 30 mins followed by LPS stimulation measured after 24 hrs by ELISA. Format: cell-based. The method, boiled down:
(§3)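 RAW264.7 cells grown in DMEM/10% FBS at 37 °C, 5% CO2, plated at 3 × 10^5 cells/mL, pretreated with inhibitor for 30 min. Medium was then replaced with LPS (1 µg/mL) plus inhibitor for 24 h. Compounds were diluted from DMSO to 0.28–50000 nM, final DMSO 0.05% (v/v). Supernatant IL-6 was measured by mouse ELISA read at 570 nm.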

For series [8], the target named is T3, Bromodomain-containing protein 4 (Mus musculus, UniProt Q9ESU6). Described as §2. Format: cell-based. Put shortly: as §3
In series [9] the target is Bromodomain-containing protein 4 (Mus musculus) (UniProt Q9ESU6). The series can be described thus: (§4) Inhibition of BRD4 in LPS-stimulated mouse RAW264.7 cells assessed as inhibition of NF-kappaB-mediated nitric oxide production preincubated for 30 mins followed by LPS stimulation measured after 24 hrs by spectrophotometric analysis. In kind it is cell-based. Put shortly: (§5)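 RAW264.7 cells in DMEM/10% FBS, plated at 3 × 10^5 cells/mL, pretreated with inhibitor 30 min, then LPS (1 µg/mL) plus inhibitor for 24 h. Inhibitor concentrations 0.28–50000 nM from DMSO stock, final DMSO 0.05% (v/v). Nitrite in the supernatant was measured spectrophotometrically at 520 nm.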

Series [10] addresses T3, Bromodomain-containing protein 4. The series is described as §4. Format: cell-based. The method, boiled down:
as §5

The target of series [11] is T4, Bromodomain-containing protein 4 (Homo sapiens, UniProt O60885). Kind of series: Displacement of fluorescein-labeled MS574 from recombinant human BRD4 BrD2 after 1 hr by fluorescence anisotropy assay. Put shortly: as §1
Series [12] has as its target T4, Bromodomain-containing protein 4. Kind of series: Displacement of fluorescein-labeled MS574 from recombinant human BRD4 BrD1 after 1 hr by fluorescence anisotropy assay. The method, boiled down: as §1

A value given as a limit tells only on which side of the number the result lay.

T1 sequence (Q15059 whole entry): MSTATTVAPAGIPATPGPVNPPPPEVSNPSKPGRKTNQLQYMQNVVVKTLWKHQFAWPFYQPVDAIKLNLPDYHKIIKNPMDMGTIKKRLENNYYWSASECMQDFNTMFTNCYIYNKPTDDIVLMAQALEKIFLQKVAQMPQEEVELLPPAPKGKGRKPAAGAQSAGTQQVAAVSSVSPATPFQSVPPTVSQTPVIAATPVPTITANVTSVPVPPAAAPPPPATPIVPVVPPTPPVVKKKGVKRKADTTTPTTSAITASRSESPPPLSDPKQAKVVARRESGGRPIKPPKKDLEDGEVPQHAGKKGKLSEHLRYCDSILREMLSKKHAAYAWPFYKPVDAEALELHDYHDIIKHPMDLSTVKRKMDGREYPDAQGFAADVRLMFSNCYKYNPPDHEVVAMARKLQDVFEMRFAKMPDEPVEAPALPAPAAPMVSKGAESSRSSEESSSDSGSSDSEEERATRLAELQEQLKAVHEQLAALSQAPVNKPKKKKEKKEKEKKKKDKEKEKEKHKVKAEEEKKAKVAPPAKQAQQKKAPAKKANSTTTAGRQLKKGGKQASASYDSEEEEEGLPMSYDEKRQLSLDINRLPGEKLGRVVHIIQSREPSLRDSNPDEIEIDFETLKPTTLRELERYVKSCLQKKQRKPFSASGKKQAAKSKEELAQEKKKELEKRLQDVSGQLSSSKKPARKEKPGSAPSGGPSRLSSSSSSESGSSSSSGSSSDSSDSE
Sequence of Histone acetyltransferase KAT2B (Q92831 whole entry): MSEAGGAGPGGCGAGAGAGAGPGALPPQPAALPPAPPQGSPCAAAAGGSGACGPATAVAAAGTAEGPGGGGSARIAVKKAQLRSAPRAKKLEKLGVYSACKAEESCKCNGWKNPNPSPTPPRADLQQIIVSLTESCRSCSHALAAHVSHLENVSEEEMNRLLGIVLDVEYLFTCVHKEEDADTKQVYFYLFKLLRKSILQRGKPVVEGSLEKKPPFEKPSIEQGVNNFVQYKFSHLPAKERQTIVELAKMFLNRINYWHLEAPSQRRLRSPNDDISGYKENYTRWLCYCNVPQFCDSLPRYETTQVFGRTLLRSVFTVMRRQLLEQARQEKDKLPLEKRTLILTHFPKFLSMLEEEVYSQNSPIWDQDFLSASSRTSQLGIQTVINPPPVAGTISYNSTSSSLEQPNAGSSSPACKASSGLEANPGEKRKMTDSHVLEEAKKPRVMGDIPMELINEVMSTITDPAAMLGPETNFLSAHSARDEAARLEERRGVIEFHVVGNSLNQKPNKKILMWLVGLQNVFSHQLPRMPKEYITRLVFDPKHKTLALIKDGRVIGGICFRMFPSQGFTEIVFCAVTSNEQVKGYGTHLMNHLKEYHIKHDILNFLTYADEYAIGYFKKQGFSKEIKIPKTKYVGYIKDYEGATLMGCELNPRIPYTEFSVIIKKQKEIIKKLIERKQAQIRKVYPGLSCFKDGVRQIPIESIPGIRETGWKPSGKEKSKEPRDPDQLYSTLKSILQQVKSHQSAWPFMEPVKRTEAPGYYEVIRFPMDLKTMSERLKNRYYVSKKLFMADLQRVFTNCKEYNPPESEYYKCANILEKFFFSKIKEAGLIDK

One may read the IC50 as the concentration needed to halve the response being measured. As to `Cc1cc(/N=N/c2ccc(S(=O)(=O)Nc3ccccn3)cc2)c(N)c(Cl)c1O`, in the series on RAW264.7, the Activity result was “Non-toxic”. For the same molecule, the Ki in series [1] is 0.24 µM; in series [2] it was under 1.43 µM; in series [3], 0.32 µM; in series [4], under 6.56 µM; on CREB-binding protein, 5.59 µM; in series [5], 1.62 µM. The Ki in series [6] is under 3.34 µM. The inhibition result in [7] and in [9] was “Dose-dependent effect” in each case. Moreover, the IC50 in [8] was determined as 3.8 µM; in series [10] it was 3.4 µM.
On to `Cc1cc(/N=N/c2ccc(S(=O)(=O)Nc3ccccn3)cc2)c(N)c(C)c1O`, for which, in the series on RAW264.7, the Activity result is “Non-toxic”. In addition, the Ki in series [1] was 0.29 µM; in series [2], under 1.43 µM; in series [3] it was 0.22 µM; in [4], under 6.56 µM; at CREB-binding protein, 5.12 µM; in series [11], 0.44 µM. In addition, the Ki in series [5] was under 1.7 µM; in series [6], under 3.34 µM; in series [12] (read-out: Ki) it was 0.15 µM; in [12] (read-out: pKi (converted)) it was 0.151 µM. Moreover, the inhibition result in series [7] and in series [9] was “Dose-dependent effect” throughout. Further, the IC50 stood at 23.2 µM in series [8] and 38.1 µM in [10].
As to `Cc1cc(/N=N/c2ccc(S(=O)(=O)Nc3ccccn3)cc2)c(N)cc1O`, in the series with RAW264.7, the Activity entry is recorded as “Non-toxic”. For the same molecule, the Ki in series [1] stood at 0.1 µM; in [2], 2.72 µM; in [3], 0.14 µM; in [4], 7.97 µM; at CREB-binding protein, 2.18 µM; in [5] it was 6.06 µM. For the same molecule, in series [6], the Ki came out at 5.52 µM. Moreover, the inhibition result in [7] and in [9] was “Dose-dependent effect” in each case. In addition, the IC50 in [8] came out at 4.9 µM; in series [10], 3.8 µM.
As for `Cc1cc(/N=N/c2ccc(S(=O)(=O)Nc3ccccn3)cc2)cc(C)c1O`, in the series with RAW264.7, the Activity entry was “Non-toxic”. In addition, the Ki in series [1] was 1.64 µM; in [2], 3.54 µM; in series [3], 2.48 µM; in series [4], under 6.56 µM; on CREB-binding protein, 7.15 µM; in [11] it was 4.3 µM. Moreover, the Ki was 0.91 µM in series [12] (read-out: Ki) and 0.912 µM in series [12] (read-out: pKi (converted)). Moreover, the inhibition result in [7] and in series [9] was “Dose-dependent effect” throughout. In addition, the IC50 in series [8] was determined as 16 µM; in [10], 46.3 µM.

Source of the values: ChEMBL document CHEMBL3085768, “Structure-guided design of potent diazobenzene inhibitors for the BET bromodomains” (J Med Chem, 2013).
